From ChEMBL document CHEMBL3872218, “Synthesis and T-type calcium channel-blocking effects of aryl(1,5-disubstituted-pyrazol-3-yl)methyl sulfonamides for neuropathic pain treatment” (Eur J Med Chem, 2016)

Experiments:
[1] = biological target: T1, Voltage-dependent T-type calcium channel subunit alpha-1H (Homo sapiens, UniProt O95180); test: Inhibition of Cav3.2 alpha1H (unknown origin) expressed in HEK293 cells assessed as decrease in KCl-induced depolarization mediated intracellular Ca2+ level at 10 uM by fluo3/AM based high throughput screening assay relative to control; assay type: cell-based
How it was run: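 HEK293 cells stably expressing Cav3.1 or Cav3.2 plated at 4 × 10⁴ cells/well and used the next day. Loaded 60 min at room temperature with […] fluo3/AM plus 0.001% Pluronic F-127 in HEPES-buffered saline (1.8 mM CaCl₂, pH 7.4). Ca²⁺ fluorescence read on FDSS6000 as % inhibition, compound at […].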

[2] = biological target: T1, Voltage-dependent T-type calcium channel subunit alpha-1H; test: Inhibition of Cav3.2 alpha1H (unknown origin) expressed in HEK293 cells by whole-cell patch clamp method; assay type: cell-based
How it was run: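 Whole-cell patch clamp on HEK293 cells expressing Cav3.1 or Cav3.2. T-type currents evoked every 15 s by a 50-ms step from −100 mV to −30 mV. External solution (mM): 140 NaCl, 2 CaCl₂, 10 HEPES, 10 glucose, pH 7.4.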

CYP1A2 = biological target: T2, CYP1A2 (Homo sapiens, UniProt P05177); test: Inhibition of human CYP1A2 assessed as remaining activity at 10 uM using vivid CYP450 substrate measured after 15 mins by fluorescence assay relative to alpha-naphthoflavon; assay type: ADME; settings: probe vivid CYP450 substrate, read-out: Activity
T2 sequence (P05177 whole entry): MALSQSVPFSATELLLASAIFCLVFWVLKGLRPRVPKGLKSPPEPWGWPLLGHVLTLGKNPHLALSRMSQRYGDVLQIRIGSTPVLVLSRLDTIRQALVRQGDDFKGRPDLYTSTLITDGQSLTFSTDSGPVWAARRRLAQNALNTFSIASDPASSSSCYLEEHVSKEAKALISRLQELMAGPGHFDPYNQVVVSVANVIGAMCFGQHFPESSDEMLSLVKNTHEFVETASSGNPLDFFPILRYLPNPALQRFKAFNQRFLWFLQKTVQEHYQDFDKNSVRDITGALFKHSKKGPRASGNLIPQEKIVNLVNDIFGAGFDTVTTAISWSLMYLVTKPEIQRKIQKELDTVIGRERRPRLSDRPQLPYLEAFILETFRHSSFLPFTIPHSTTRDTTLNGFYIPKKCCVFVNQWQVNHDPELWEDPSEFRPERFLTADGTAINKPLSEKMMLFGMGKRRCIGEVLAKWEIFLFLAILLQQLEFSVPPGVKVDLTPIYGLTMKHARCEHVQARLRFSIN
How it was run: (§1)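 Vivid fluorescence CYP assay: test compound at […] in water, mixed with BACULOSOMES master pre-mix and regeneration system, preincubated 15 min at 37 °C. Reaction started with Vivid substrate and NADPH. Remaining activity read by fluorescence as % of control, triplicate, mean ± SD. Isoform-specific reference inhibitors: α-naphthoflavone (1A2), sulfaphenazole (2C9), quinidine (2D6), ketoconazole (3A4).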

[3] = AUC (0 to infinity) in Sprague-Dawley rat at 10 mg/kg, iv; assay type: ADME, organism-based; set-up: dose 10 mg/kg, route intravenous, time infinity; settings: in vivo
Homo sapiens = species: Homo sapiens; test: Inhibition of N-type Ca2+ channel (unknown origin) at 10 uM by whole-cell patch clamp method relative to control
[4] = AUClast in Sprague-Dawley rat at 10 mg/kg, po; assay type: ADME, organism-based; set-up: dose 10 mg/kg, route oral, time 0 - last; settings: in vivo
[5] = biological target: Voltage-gated inwardly rectifying potassium channel KCNH2 (Homo sapiens, UniProt Q12809); test: Inhibition of human ERG expressed in CHOK1 cells by whole-cell patch clamp method; assay type: cell-based, CHO-K1
Rattus norvegicus [6] = test: Antineuropathic pain activity in rat spinal nerve ligation model assessed as effect on mechanical allodynia by measuring frequency of paw withdrawal at 100 mg/kg, po measured at 1 hr relative to gabapentin; assay type: functional
How it was run: (§2)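 Spinal nerve ligation rats tested 2 weeks after nerve surgery, 100 mg/kg oral, n = 4 per group. Behaviour re-tested at 1, 3 and 5 h after dosing. Mechanical allodynia: von Frey filament applied five times, every 3–4 s, to the hind paw on a wire mesh floor. Cold allodynia: acetone applied to the plantar hind paw on a metal mesh floor.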

[7] = Plasma concentration in Sprague-Dawley rat at 10 mg/kg, iv at 2 hrs post dose; assay type: ADME, organism-based
Rattus norvegicus [8] = test: Antineuropathic pain activity in rat spinal nerve ligation model assessed as effect on cold allodynia by measuring frequency of paw withdrawal at 100 mg/kg, po measured at 5 hrs relative to gabapentin; assay type: functional; how it was run: as §2
CYP2C9 = CYP2C9 (Homo sapiens, UniProt P11712); test: Inhibition of human CYP2C9 assessed as remaining activity at 10 uM using vivid CYP450 substrate measured after 15 mins by fluorescence assay relative to sulfaphenazol; assay type: ADME; settings: probe vivid CYP450 substrate, read-out: Activity; how it was run: as §1
[9] = Terminal half life in Sprague-Dawley rat at 10 mg/kg, po; assay type: ADME, organism-based; settings: in vivo, read-out: beta t1/2
[10] = Ratio of drug level in brain to plasma in Sprague-Dawley rat at 10 mg/kg, po at 2 hrs post dose; assay type: ADME, organism-based; settings: read-out: BPR
Rattus norvegicus [11] = test: Antineuropathic pain activity in rat spinal nerve ligation model assessed as effect on mechanical allodynia by measuring frequency of paw withdrawal at 100 mg/kg, po measured at 5 hrs relative to control; assay type: functional; how it was run: as §2

T1 sequence (O95180 whole entry): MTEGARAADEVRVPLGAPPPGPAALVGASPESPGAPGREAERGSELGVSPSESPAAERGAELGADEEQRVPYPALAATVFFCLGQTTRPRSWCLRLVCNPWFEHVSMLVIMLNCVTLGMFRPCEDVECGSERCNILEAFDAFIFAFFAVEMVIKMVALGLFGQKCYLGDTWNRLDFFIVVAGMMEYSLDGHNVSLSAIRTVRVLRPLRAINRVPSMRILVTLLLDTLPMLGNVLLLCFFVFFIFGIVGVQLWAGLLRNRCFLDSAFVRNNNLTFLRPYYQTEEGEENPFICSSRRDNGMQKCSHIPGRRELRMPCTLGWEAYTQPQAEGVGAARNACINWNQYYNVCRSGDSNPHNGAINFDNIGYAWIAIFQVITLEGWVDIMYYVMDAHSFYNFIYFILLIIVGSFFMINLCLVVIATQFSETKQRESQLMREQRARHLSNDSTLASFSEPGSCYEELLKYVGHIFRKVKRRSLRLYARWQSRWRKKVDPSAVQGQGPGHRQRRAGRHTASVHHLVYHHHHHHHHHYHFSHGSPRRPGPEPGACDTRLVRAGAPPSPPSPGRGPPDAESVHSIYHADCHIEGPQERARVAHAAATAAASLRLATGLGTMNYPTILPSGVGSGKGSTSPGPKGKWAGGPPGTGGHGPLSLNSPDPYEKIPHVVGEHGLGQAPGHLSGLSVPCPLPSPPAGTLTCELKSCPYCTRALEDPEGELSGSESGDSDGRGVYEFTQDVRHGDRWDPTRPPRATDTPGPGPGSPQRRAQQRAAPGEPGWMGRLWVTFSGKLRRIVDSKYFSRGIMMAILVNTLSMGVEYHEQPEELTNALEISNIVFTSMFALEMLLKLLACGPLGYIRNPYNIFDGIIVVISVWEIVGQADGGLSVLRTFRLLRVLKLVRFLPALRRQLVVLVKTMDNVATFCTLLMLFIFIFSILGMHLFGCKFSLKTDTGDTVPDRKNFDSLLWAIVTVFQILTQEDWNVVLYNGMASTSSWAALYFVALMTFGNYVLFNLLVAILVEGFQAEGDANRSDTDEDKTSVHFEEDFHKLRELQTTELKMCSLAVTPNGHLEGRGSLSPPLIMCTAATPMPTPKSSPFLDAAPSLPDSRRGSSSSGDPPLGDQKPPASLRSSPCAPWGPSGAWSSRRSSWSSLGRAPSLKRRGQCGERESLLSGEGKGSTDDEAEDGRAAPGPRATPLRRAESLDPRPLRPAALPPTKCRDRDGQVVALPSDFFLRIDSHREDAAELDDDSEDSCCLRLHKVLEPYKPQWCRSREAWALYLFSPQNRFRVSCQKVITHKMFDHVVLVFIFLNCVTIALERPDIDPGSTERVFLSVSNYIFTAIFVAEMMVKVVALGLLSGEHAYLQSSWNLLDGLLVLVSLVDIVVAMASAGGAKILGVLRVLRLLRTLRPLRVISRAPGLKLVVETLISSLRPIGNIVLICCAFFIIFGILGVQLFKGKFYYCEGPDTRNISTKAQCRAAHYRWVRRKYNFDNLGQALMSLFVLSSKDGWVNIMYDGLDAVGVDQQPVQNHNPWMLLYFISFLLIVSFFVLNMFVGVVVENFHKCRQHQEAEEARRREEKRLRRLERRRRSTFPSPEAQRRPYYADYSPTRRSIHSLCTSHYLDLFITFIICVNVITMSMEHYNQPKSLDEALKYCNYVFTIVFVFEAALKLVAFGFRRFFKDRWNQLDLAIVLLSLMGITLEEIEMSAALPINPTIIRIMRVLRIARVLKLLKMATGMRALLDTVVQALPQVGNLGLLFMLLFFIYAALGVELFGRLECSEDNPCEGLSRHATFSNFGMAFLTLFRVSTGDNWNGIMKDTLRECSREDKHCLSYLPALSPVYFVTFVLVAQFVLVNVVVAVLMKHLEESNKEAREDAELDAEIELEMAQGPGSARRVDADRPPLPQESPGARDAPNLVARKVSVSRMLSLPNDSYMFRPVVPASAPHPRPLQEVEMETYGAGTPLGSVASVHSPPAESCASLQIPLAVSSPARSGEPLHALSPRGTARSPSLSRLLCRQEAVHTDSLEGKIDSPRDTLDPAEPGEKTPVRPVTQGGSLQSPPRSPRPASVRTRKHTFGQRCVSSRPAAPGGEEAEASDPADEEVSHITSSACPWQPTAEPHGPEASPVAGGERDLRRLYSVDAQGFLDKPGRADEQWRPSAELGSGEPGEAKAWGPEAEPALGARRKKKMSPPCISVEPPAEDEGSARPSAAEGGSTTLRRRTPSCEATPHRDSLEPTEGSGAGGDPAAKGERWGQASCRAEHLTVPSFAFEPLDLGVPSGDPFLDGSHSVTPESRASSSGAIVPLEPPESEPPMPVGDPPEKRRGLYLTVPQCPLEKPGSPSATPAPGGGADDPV
CYP2C9, sequence (P11712 whole entry): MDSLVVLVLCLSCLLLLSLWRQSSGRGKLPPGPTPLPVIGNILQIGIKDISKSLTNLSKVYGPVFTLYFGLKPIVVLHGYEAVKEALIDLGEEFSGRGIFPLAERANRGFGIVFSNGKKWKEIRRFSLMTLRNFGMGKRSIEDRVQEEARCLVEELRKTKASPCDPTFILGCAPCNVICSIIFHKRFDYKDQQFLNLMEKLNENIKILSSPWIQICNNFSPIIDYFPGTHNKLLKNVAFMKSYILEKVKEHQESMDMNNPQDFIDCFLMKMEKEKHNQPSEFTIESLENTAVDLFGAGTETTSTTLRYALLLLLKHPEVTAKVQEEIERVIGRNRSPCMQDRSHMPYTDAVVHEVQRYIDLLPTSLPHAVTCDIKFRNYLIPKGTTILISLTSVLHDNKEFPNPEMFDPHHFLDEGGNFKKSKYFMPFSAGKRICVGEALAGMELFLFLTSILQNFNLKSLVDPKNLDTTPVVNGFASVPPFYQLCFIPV
Voltage-gated inwardly rectifying potassium channel KCNH2, sequence (Q12809 whole entry): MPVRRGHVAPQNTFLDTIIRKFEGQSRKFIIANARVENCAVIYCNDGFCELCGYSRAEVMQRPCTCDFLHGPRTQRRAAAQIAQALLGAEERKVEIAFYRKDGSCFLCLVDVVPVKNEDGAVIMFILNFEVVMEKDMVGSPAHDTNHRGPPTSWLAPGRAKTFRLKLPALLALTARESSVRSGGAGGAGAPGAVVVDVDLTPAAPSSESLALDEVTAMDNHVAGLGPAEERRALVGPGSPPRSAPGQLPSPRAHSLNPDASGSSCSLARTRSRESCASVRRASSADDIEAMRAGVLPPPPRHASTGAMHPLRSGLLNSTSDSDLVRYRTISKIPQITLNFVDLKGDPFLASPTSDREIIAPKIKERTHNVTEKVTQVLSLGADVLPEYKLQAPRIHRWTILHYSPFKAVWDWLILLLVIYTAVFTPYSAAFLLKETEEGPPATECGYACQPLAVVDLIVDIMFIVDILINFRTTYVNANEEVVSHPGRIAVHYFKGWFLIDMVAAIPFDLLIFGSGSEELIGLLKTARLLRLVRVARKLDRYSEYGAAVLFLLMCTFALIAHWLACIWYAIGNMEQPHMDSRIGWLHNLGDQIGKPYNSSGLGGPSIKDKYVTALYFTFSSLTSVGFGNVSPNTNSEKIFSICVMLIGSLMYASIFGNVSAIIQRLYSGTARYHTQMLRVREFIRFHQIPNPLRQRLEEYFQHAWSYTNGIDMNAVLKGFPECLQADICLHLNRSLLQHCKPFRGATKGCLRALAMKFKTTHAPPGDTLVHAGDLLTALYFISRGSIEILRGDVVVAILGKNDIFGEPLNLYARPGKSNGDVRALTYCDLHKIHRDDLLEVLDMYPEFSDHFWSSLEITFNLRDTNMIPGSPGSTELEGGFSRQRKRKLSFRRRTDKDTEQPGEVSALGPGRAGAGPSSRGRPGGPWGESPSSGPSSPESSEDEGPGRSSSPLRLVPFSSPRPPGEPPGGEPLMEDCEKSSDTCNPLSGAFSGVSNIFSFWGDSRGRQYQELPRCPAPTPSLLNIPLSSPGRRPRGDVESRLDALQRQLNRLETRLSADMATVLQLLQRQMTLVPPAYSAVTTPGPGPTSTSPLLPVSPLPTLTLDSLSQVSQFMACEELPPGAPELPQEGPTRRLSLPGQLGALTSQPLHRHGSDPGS

In the case of CC(C)Cc1cc(CNS(=O)(=O)c2cccc(F)c2)nn1-c1ccccc1, the inhibition [1] is reported as 62.7%, the IC50 [2] is reported as 2.08 µM and the activity at 0.25 h, 10 µM (CYP1A2) is reported as 45.6%. The AUC(0-inf) [3] was 2020 ng·h/mL, the inhibition (Homo sapiens) was 55.6% and the AUC(0-t) [4] was 164 ng·h/mL. The IC50 [5] was 14.5 µM, the MPE (Rattus norvegicus [6]) was 14.78% and the concentration at 2 h [7] was 270 ng/mL. The MPE (Rattus norvegicus [8]) was 185.11%, the activity at 0.25 h, 10 µM (CYP2C9) was 30.4% and the half-life [9] was 1.11 h. For the same molecule, the Kp at 2 h [10] was 0.19 and the MPE (Rattus norvegicus [11]) was 19.48%.
